Test results reported in ChEMBL document CHEMBL1138564, “Microwave-induced synthesis and anti-microbial activities of 7,10,11,12-tetrahydrobenzo[c]acridin-8(9H)-one derivatives” (2009).
In brackets after ≈: the same amount, converted by molar mass. Activity calls are given as the source filed them. The calls are words filed in the database; no cut-off is given here.

What was measured:
Aspergillus fumigatus [1] = assay: Antimicrobial activity against Aspergillus fumigatus NCIM 902 after 72 hrs by serial dilution method; assay type: functional; settings: NCIM 902, 72 h
Procedure, shortened: (§1)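 MIC by broth dilution in Sabouraud's dextrose broth, only for fungi sensitive in disc diffusion. Two-fold serial dilutions of compounds are made in 1 ml broth per tube, range 3.9 to 1000. Inoculated tubes are incubated at 27 °C for 72 h.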

Pseudomonas aeruginosa [2] = assay: Antimicrobial activity against Pseudomonas aeruginosa NCIM 2200 after 24 hrs by serial dilution method; assay type: functional; settings: NCIM 2200, 24 h
Procedure, shortened: (§2)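 Broth dilution MIC in nutrient broth, run only for organisms found sensitive in disc diffusion. Compounds are two-fold serially diluted in 1 ml sterile broth per tube, spanning 3.9 to 1000. Inoculated tubes are incubated at 37 °C for 24 h.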

[3] = test system: Rhodococcus corynebacterioides; assay: Antimicrobial activity against Corynebacterium rubrum NCIM 2252 after 24 hrs by serial dilution method; assay type: functional; settings: Rhodococcoides corynebacterioides, NCIM 2252, 24 h; procedure, shortened: as §2
Klebsiella aerogenes = assay: Antimicrobial activity against Klebsiella aerogenes NCIM 2239 after 24 hrs by serial dilution method; assay type: functional; settings: NCIM 2239, 24 h; procedure, shortened: as §2
Proteus vulgaris [4] = assay: Antimicrobial activity against Proteus vulgaris NCIM 2027 at 1000 ug/disk after 24 hrs by disk diffusion method; assay type: functional
Procedure, shortened: (§3)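 Disc diffusion on Mueller–Hinton agar. 100 µl of bacterial suspension at 10⁸ CFU/ml is spread on the plate. Discs carry test compounds at two loadings, dissolved in DMSO; DMSO alone serves as negative control. Ofloxacin disc is the positive reference. Plates are incubated at 37 °C for 24 h, and the inhibition zone diameter is measured.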

Pseudomonas aeruginosa [5] = assay: Antimicrobial activity against Pseudomonas aeruginosa NCIM 2200 at 500 ug/disk after 24 hrs by disk diffusion method; assay type: functional
Procedure, shortened: (§4)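 Disc diffusion. 100 µl of bacterial suspension at 10⁸ CFU/ml was spread on Mueller–Hinton agar. Discs loaded with test compound dissolved in DMSO were placed on the lawn, with a DMSO-only disc as negative control. Plates were incubated at 37 °C for 24 h, and the inhibition zone diameter was measured.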

Aspergillus niger [6] = assay: Antimicrobial activity against Aspergillus niger NCIM 1196 at 500 ug/disk after 72 hrs by disk diffusion method
Lipomyces lipofer = assay: Antimicrobial activity against Lipomyces lipofer NCIM 3252 at 500 ug/disk after 72 hrs by disk diffusion method; assay type: functional
Procedure, shortened: (§5)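 Disc diffusion on Sabouraud's dextrose agar. 100 µl of fungal suspension at 10⁶ CFU/ml is spread on the plate. Discs carry test compounds at two loadings in DMSO; DMSO alone is the negative control. Clotrimazole disc is the positive reference. Plates are incubated at 27 °C for 72 h, and the zone of inhibition diameter is measured.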

Staphylococcus = assay: Antimicrobial activity against Staphylococcus albus NCIM 2178 after 24 hrs by serial dilution method; assay type: functional; settings: NCIM 2178, 24 h
Aspergillus parasiticus = assay: Antimicrobial activity against Aspergillus parasiticus NCIM 904 at 500 ug/disk after 72 hrs by disk diffusion method; assay type: functional; settings: NCIM 904, 72 h, read-out: DIZ; procedure, shortened: as §5
Aspergillus niger [7] = assay: Antimicrobial activity against Aspergillus niger NCIM 1196 at 1000 ug/disk after 72 hrs by disk diffusion method
Salmonella typhimurium = assay: Antimicrobial activity against Salmonella Typhimurium NCIM 2501 after 24 hrs by serial dilution method; assay type: functional, Salmonella enterica subsp. enterica serovar Typhimurium; settings: Salmonella enterica, NCIM 2501, 24 h
Trichoderma viride [8] = assay: Antimicrobial activity against Trichoderma viride NCIM 1195 after 72 hrs by serial dilution method; assay type: functional; settings: NCIM 1195, 72 h
Procedure, shortened: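 MIC by broth dilution in Sabouraud's dextrose broth, run only on fungi found sensitive in the disc assay. Twofold serial dilutions were made in 1 ml broth per tube, covering 3.9 to 1000. Inoculated tubes were incubated at 27 °C for 72 h.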

Bacillus cereus [9] = assay: Antimicrobial activity against Bacillus cereus NCIM 2155 after 24 hrs by serial dilution method; assay type: functional; settings: NCIM 2155, 24 h; procedure, shortened: as §2
Aliivibrio fischeri = assay: Antimicrobial activity against Vibrio fischeri NCIM 2154 at 500 ug/disk after 24 hrs by disk diffusion method; assay type: functional; settings: for zone of inhibition at 500 µg/disc: NCIM 2154, 24 h, read-out: DIZ; procedure, shortened: as §4
Bacillus cereus [10] = assay: Antimicrobial activity against Bacillus cereus NCIM 2155 at 500 ug/disk after 24 hrs by disk diffusion method; assay type: functional; settings: for zone of inhibition at 500 µg/disc: NCIM 2155, 24 h, read-out: DIZ; procedure, shortened: as §3
Bacillus subtilis = assay: Antimicrobial activity against Bacillus subtilis NCIM 2063 after 24 hrs by serial dilution method; assay type: functional; settings: NCIM 2063, 24 h; procedure, shortened: as §2
Proteus vulgaris [11] = assay: Antimicrobial activity against Proteus vulgaris NCIM 2027 after 24 hrs by serial dilution method; assay type: functional; settings: NCIM 2027, 24 h; procedure, shortened: as §2
Trichoderma viride [12] = assay: Antimicrobial activity against Trichoderma viride NCIM 1195 at 500 ug/disk after 72 hrs by disk diffusion method; assay type: functional; settings: NCIM 1195, 72 h, read-out: DIZ
Procedure, shortened: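 Fungal disc diffusion. 100 µl of suspension at 10⁶ CFU/ml was spread on Sabouraud's dextrose agar. Discs carrying test compound in DMSO were applied, with a DMSO-only disc as negative control. Plates were incubated at 27 °C for 72 h, and the zone of inhibition diameter was measured.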

Aspergillus fumigatus [13] = assay: Antimicrobial activity against Aspergillus fumigatus NCIM 902 at 500 ug/disk after 72 hrs by disk diffusion method; assay type: functional; procedure, shortened: as §5
Aspergillus niger [14] = assay: Antimicrobial activity against Aspergillus niger NCIM 902 at 1000 ug/disk after 72 hrs by disk diffusion method; assay type: functional; settings: NCIM 1196, 72 h, in the assay text read “NCIM 1196” for “NCIM 902”, read-out: DIZ; procedure, shortened: as §5
Aspergillus niger [15] = assay: Antimicrobial activity against Aspergillus niger NCIM 902 after 72 hrs by serial dilution method; assay type: functional; settings: NCIM 1196, 72 h, in the assay text read “NCIM 1196” for “NCIM 902”; procedure, shortened: as §1
Penicillium chrysogenum = assay: Antimicrobial activity against Penicillium chrysogenum NCIM 707 after 72 hrs by serial dilution method; assay type: functional; settings: NCIM 707, 72 h; procedure, shortened: as §1

Structure (SMILES) | MIC (Aspergillus fumigatus [1]) | MIC [3] | MIC (Klebsiella aerogenes) | diameter of the inhibition zone (DIZ) (Aspergillus niger [6]) | diameter of the inhibition zone (DIZ) (Lipomyces lipofer) | zone of inhibition at 500 µg/disc (Aspergillus parasiticus) | diameter of the inhibition zone (DIZ) (Aspergillus niger [7]) | MIC (Salmonella typhimurium) | MIC (Trichoderma viride [8]) | MIC (Bacillus cereus [9]) | zone of inhibition at 500 µg/disc (Aliivibrio fischeri) | zone of inhibition at 500 µg/disc (Bacillus cereus [10]) | MIC (Bacillus subtilis) | zone of inhibition at 500 µg/disc (Trichoderma viride [12]) | diameter of the inhibition zone (DIZ) (Aspergillus fumigatus [13]) | diameter of the inhibition zone (DIZ) (Proteus vulgaris [4]) | diameter of the inhibition zone (DIZ) (Pseudomonas aeruginosa [5]) | diameter of the inhibition zone (DIZ) (Aliivibrio fischeri) | other results
CC1(C)CC(=O)C2=C(C1)Nc1c(ccc3ccccc13)C2c1ccc(Cl)cc1 (stereo unspecified) | 125 µg/mL (≈ 322 µM) | 62.5 µg/mL (≈ 161 µM) | 62.5 µg/mL (≈ 161 µM) | inactive | inactive | 12 mm | inactive | 31.2 µg/mL (≈ 80.4 µM) | 62.5 µg/mL (≈ 161 µM) | 15.6 µg/mL (≈ 40.2 µM) | 7 mm | 10 mm | 31.2 µg/mL (≈ 80.4 µM) | 7 mm | inactive | – | – | – | MIC (Pseudomonas aeruginosa [2]): 62.5 µg/mL (≈ 161 µM); zone of inhibition at 1000 µg/disc (Proteus vulgaris [4]; NCIM 2027, 24 h, read-out: DIZ): 10 mm; zone of inhibition at 500 µg/disc (Pseudomonas aeruginosa [5]; NCIM 2200, 24 h, read-out: DIZ): 7 mm; MIC (Staphylococcus): 125 µg/mL (≈ 322 µM); MIC (Proteus vulgaris [11]): 62.5 µg/mL (≈ 161 µM)
O=C1CCCC2=C1C(c1cccc(Cl)c1)c1ccc3ccccc3c1N2 (stereo unspecified) | 31.2 µg/mL (≈ 86.7 µM) | 125 µg/mL (≈ 347 µM) | 125 µg/mL (≈ 347 µM) | inactive | inactive | 12 mm | inactive | – | 125 µg/mL (≈ 347 µM) | – | 9 mm | – | 31.2 µg/mL (≈ 86.7 µM) | 8 mm | – | inactive | inactive | – | diameter of the inhibition zone (DIZ) (Bacillus cereus [10]): inactive; zone of inhibition at 500 µg/disc (Aspergillus fumigatus [13]; NCIM 902, 72 h, read-out: DIZ): 8 mm
O=C1CCCC2=C1C(c1ccccc1O)c1ccc3ccccc3c1N2 (stereo unspecified) | 62.5 µg/mL (≈ 183 µM) | – | – | inactive | inactive | 9 mm | – | – | 62.5 µg/mL (≈ 183 µM) | 125 µg/mL (≈ 366 µM) | – | 7 mm | 62.5 µg/mL (≈ 183 µM) | 9 mm | inactive | inactive | inactive | inactive | zone of inhibition at 1000 µg/disc (Aspergillus niger [14]): 9 mm; MIC (Aspergillus niger [15]): 125 µg/mL (≈ 366 µM); MIC (Penicillium chrysogenum): 125 µg/mL (≈ 366 µM)
CC1(C)CC(=O)C2=C(C1)Nc1c(ccc3ccccc13)C2c1ccccc1O (stereo unspecified) | – | – | 62.5 µg/mL (≈ 169 µM) | inactive | inactive | 10 mm | inactive | 31.2 µg/mL (≈ 84.4 µM) | 31.2 µg/mL (≈ 84.4 µM) | 62.5 µg/mL (≈ 169 µM) | – | 7 mm | 62.5 µg/mL (≈ 169 µM) | 10 mm | inactive | inactive | inactive | inactive | –
CC1(C)CC(=O)C2=C(C1)Nc1c(ccc3ccccc13)C2c1ccccc1 (stereo unspecified) | 62.5 µg/mL (≈ 177 µM) | – | – | inactive | inactive | 7 mm | inactive | 62.5 µg/mL (≈ 177 µM) | 31.2 µg/mL (≈ 88.3 µM) | 31.2 µg/mL (≈ 88.3 µM) | – | 9 mm | 31.2 µg/mL (≈ 88.3 µM) | 9 mm | inactive | inactive | inactive | inactive | –
